The record followed here is ChEMBL document CHEMBL1135792, “Inhibition of the antibacterial target UDP-(3-O-acyl)-N-acetylglucosamine deacetylase (LpxC): isoxazoline zinc amidase inhibitors bearing diverse metal binding groups” (J Med Chem, 2002).

Assay [1] deals with Escherichia coli. As to the kind of experiment: Inhibition of Escherichia coli growth in vitro. The class given is functional.
Assay [2] deals with Escherichia coli. The assay can be described thus: Inhibition of EnvAl Escherichia coli growth in vitro. In kind it is functional.
In assay [3] the target is T1, UDP-3-O-acyl-N-acetylglucosamine deacetylase (Escherichia coli K-12, UniProt P0A725).
T1 sequence (P0A725 whole entry): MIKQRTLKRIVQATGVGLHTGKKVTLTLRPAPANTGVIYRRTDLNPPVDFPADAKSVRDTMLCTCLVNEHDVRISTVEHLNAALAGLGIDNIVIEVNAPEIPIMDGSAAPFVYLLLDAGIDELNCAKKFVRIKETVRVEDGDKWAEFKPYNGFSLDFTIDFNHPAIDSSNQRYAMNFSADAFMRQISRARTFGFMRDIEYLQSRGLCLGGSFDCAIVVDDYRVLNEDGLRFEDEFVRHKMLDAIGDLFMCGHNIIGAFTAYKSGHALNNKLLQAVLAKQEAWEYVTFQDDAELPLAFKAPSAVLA
As to the kind of experiment: Inhibition of Escherichia coli LpxC(UDP-3-O-[R-3-hydroxymyristoyl]-GlcNAc deacetylase. The method, boiled down:
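Purified E. coli LpxC (2.5 nM) preincubated 30 min on ice with inhibitor (0.1-500 µg/mL) and 1 mg/mL BSA. Stopped with NaOH, substrate and product separated by PEI-cellulose TLC, phosphorimaged. IC50 from eq 1.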

For assay [4], the system named is Escherichia coli. The assay can be described thus: Inhibition of Escherichia coli LpxC in a second order rate constant. The method, boiled down: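 Purified E. coli LpxC (100 µM) preincubated at 30 °C with inhibitor (0-0.8 mM) in 100 mM bis-Tris pH 7, 12% DMF. Aliquots taken over time, diluted 10-fold into 27 mM UDP-GlcNAc, bis-Tris pH 7, 30 °C. UDP-GlcN read by fluorescamine (ex 395/em 485 nm). Pseudo-first-order kobs fit to exponential decay, then plotted against inhibitor concentration and fit by eq 2.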

Assay [5] deals with Escherichia coli. The assay can be described thus: Antibacterial activity against Escherichia coli.
Assay [6] deals with Escherichia coli. The assay can be described thus: Inhibitory activity measured against Escherichia coli. In kind it is functional.
Assay [7] has as its system Escherichia coli. As to the kind of experiment: Antibacterial activity against EnvA1 Escherichia coli. In kind it is functional.

pIC50, pKi: −log10 of the molar value. In brackets after ≈: the same amount, converted by molar mass. Some results are limits rather than exact numbers.

Broadly, the pIC50 is the negative decadic logarithm of the IC50, by convention in mol/L. Read a high pIC50 as a low IC50. For `COc1ccc(C2=NO[C@@H]([C@H](O)CS)C2)cc1` (relative stereo), the zone diameter with Escherichia coli [1] and in the assay with Escherichia coli [2] was under 6 mm throughout. This compound gave a pIC50 in assay [3] of under 3.40.
For the compound `COc1ccc(C2=NOC(C(=O)NCO)C2)cc1` (racemic), the zone diameter with Escherichia coli [1] and in the assay with Escherichia coli [2] was under 6 mm in each case. In assay [3], this compound gave a pIC50 of under 3.40.
Turning to `COc1ccc(C2=NOC(S(N)(=O)=O)C2)cc1` (centres undefined), the zone diameter in the assay with Escherichia coli [1] and in the assay on Escherichia coli [2] was under 6 mm in each case. In assay [3], this compound showed a pIC50 of under 2.92.
As to `COc1ccc(C2=NO[C@@H]([C@@H](O)CS)C2)cc1` (relative stereo), the zone diameter in the assay with Escherichia coli [1] and in the assay with Escherichia coli [2] was under 6 mm each time. Besides, in assay [3], the pIC50 was under 3.40.
For `COc1ccc(C2=NOC(CS)C2)cc1` (racemic), the zone diameter with Escherichia coli [1] and with Escherichia coli [2] was under 6 mm in each case. In assay [3], the pIC50 was 4.66.
For `COc1ccc(C2=NOC(C(=O)Nc3nccs3)C2)cc1` (racemic), the zone diameter in the assay on Escherichia coli [1] and with Escherichia coli [2] was under 6 mm in each case. For the same compound, the pIC50 in assay [3] is under 3.41.
With `COc1ccc(C2=NOC(C(=O)O)C2)cc1` (racemic), the zone diameter in the assay on Escherichia coli [1] and in the assay with Escherichia coli [2] was under 6 mm throughout. Moreover, the pIC50 in assay [3] was under 3.35.
Usually pKi stands for the negative decadic logarithm of the Ki, by convention in mol/L. `COc1ccc(C2=NOC([C@@H]3CS3)C2)cc1` (some centres undefined) gave a pKi in the assay on Escherichia coli [4] of 3.52. For the same compound, the zone diameter in the assay with Escherichia coli [1] and in the assay on Escherichia coli [2] was under 6 mm each time.
`COc1ccc(C2=NOC([C@H]3CS3)C2)cc1` (some centres undefined): the pKi with Escherichia coli [4] was 3.10. In addition, the zone diameter in the assay on Escherichia coli [1] and in the assay on Escherichia coli [2] was under 6 mm in each case.
In the case of `COc1ccc(C2=NOC(C(=O)NO)C2)cc1` (racemic), the zone diameter in the assay with Escherichia coli [1] is under 6 mm; in the assay on Escherichia coli [2], 21 mm. For the same compound, the pIC50 in assay [3] was 4.89.
With `COc1ccc(C2=NOC(C(=O)NN)C2)cc1` (racemic), the zone diameter with Escherichia coli [1] and in the assay with Escherichia coli [2] was under 6 mm throughout. Further, the pIC50 in assay [3] was under 3.37.
`COc1ccc(C2=NOC(C(=O)CS)C2)cc1` (racemic): the zone diameter in the assay on Escherichia coli [1] and in the assay on Escherichia coli [2] was under 6 mm each time. Further, the pIC50 in assay [3] is 4.57.
Consider `COc1ccc(C2=NOC(C(=O)CSC(C)=O)C2)cc1` (racemic), for which the zone diameter in the assay on Escherichia coli [1] and with Escherichia coli [2] was under 6 mm in each case. Further, the pIC50 in assay [3] was 4.92.
Regarding `COc1ccc(C2=NOC(P(C)(=O)O)C2)cc1` (racemic), the zone diameter with Escherichia coli [1] and in the assay with Escherichia coli [2] was under 6 mm in each case. The same compound had a pIC50 in assay [3] of 3.77.
Regarding `COc1ccc(C2=NOC(P(=O)(O)O)C2)cc1` (racemic), the zone diameter with Escherichia coli [1] and with Escherichia coli [2] was under 6 mm each time. The same compound showed a pIC50 in assay [3] of 5.40.
With `COc1ccc(C2=NOC(C(=O)NNC=O)C2)cc1` (racemic), the zone diameter with Escherichia coli [1] and in the assay with Escherichia coli [2] was under 6 mm each time. In assay [3], this compound gave a pIC50 of 3.40.
On to `COc1ccc(C2=NO[C@@H](C(=O)NO)C2)cc1`, for which the zone diameter with Escherichia coli [1] and in the assay on Escherichia coli [2] was under 6 mm each time.
Regarding `COc1ccc(C2=NOC(C(=O)Nc3ccccn3)C2)cc1` (racemic), the zone diameter with Escherichia coli [1] and in the assay with Escherichia coli [2] was under 6 mm each time. Also, in assay [3], the pIC50 was under 3.47.
One may read the MIC as the lowest concentration found to suppress growth. A high value points to weaker potency. Consider `CO[C@H]1/C=C/O[C@@]2(C)Oc3c(C)c(O)c4c(O)c(c(/C=N/N5CCN(C)CC5)c(O)c4c3C2=O)NC(=O)/C(C)=C\C=C\[C@H](C)[C@H](O)[C@@H](C)[C@@H](O)[C@@H](C)[C@H](OC(C)=O)[C@@H]1C` [RIFAMPIN], for which the MIC with Escherichia coli [5] worked out at 2 µg/mL (≈ 2.43 µM).
Regarding `COc1ccc(C2=NOC(S(C)(=O)=O)C2)cc1` (racemic), the zone diameter with Escherichia coli [1] and in the assay on Escherichia coli [2] was under 6 mm each time. The compound further had a pIC50 in assay [3] of under 3.41.
On to `COc1ccc(C2=N[C@@H](C(=O)NO)CO2)cc1`, for which the zone diameter worked out at 11 mm with Escherichia coli [1] and 24 mm with Escherichia coli [2]. In assay [3], this compound gave a pIC50 of 5.52.
With `COc1ccc(C2=NO[C@H](C(=O)NO)C2)cc1`, the zone diameter with Escherichia coli [6] is under 6 mm; in the assay on Escherichia coli [2] it was 26 mm. Also, in the assay on Escherichia coli [7], it took 3.9 µg/mL (≈ 16.5 µM) to inhibit growth (MIC). In assay [3], this compound had a pIC50 of 5.36.
